Columns and labels:
[1] = Inhibition of wild type Bacillus subtilis DNA polymerase-3 using DNAase 1-treated DNA as template assessed as inhibition of dGTP truncated DNA synthesis by measuring incorporation of [3H]-TMP in presence of dithiothreitol
Procedure, shortened: (§1)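 dGTP-omitted pol III reaction, 30 °C, 5 min, in 0.05 mL: 20% glycerol, 50 mM Tris HCl pH 7.6, 10 mM MgCl2, 30 mM NaCl, 1.2 mM DNAase I-activated calf thymus DNA, 5 mM DTT, 0.1 mg/mL BSA, 10 μM each dATP, dCTP and [3H]-TTP, 0.005-0.1 unit enzyme. Read-out is acid-insoluble radioactivity. Ki is the inhibitor concentration giving 50% inhibition.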

Bacillus subtilis [2] = assay: Inhibition of wild type Bacillus subtilis DNA polymerase-3 using DNAase 1-treated DNA as template assessed as inhibition of dGTP truncated DNA synthesis by measuring incorporation of [3H]-TMP at 20 uM in presence of dithiothreitol relative to control; procedure, shortened: as §1
Bacillus subtilis [3] = assay: Inhibition of HPUra/HPiCyt-resistant Bacillus subtilis DNA polymerase-3/azp-12 mutant using DNAase 1-treated DNA as template assessed as inhibition of dGTP truncated DNA synthesis by measuring incorporation of [3H]-TMP at 20 uM relative to control in presence of dithiothreitol; procedure, shortened: as §1
[4] = Inhibition of HPUra/HPiCyt-resistant Bacillus subtilis DNA polymerase-3/azp-12 mutant using DNAase 1-treated DNA as template assessed as inhibition of dGTP truncated DNA synthesis by measuring incorporation of [3H]-TMP in presence of dithiothreitol; procedure, shortened: as §1
Bacillus subtilis [5] = assay: Inhibition of wild type Bacillus subtilis DNA polymerase-3 using DNAase 1-treated DNA as template assessed as inhibition of dGTP truncated DNA synthesis by measuring incorporation of [3H]-TMP at 1 mM in presence of dithiothreitol relative to control; procedure, shortened: as §1
Bacillus subtilis [6] = assay: Resistance ratio of Ki for HPUra/HPiCyt-resistant Bacillus subtilis DNA polymerase-3/azp-12 mutant to Ki for wild type Bacillus subtilis DNA polymerase-3

Row | SMILES | Ki [1] | other results
1 | Cc1ccc(NNc2cc(=O)[nH]c(=O)[nH]2)cc1Cl | 0.8 µM | –
2 | CCc1ccccc1NNc1cc(=O)[nH]c(=O)[nH]1 | 562 µM | –
3 | Cc1ccc(NNc2cc(=O)[nH]c(=O)[nH]2)cc1C | 1.4 µM | –
4 | O=c1cc(NNc2ccccc2F)[nH]c(=O)[nH]1 | 7.2 µM | –
5 | Cc1cccc(NNc2cc(=O)[nH]c(=O)[nH]2)c1 | 2.5 µM | inhibition (Bacillus subtilis [2]): 80%; inhibition (Bacillus subtilis [3]): 85%
6 | Cc1ccccc1NNc1cc(=O)[nH]c(=O)[nH]1 | 234 µM | –
7 | Cc1ccc(NNc2cc(=O)[nH]c(=O)[nH]2)cc1 | 0.5 µM | Ki [4]: 0.4 µM
8 | O=c1cc(NNc2ccc([N+](=O)[O-])cc2)[nH]c(=O)[nH]1 | 26.3 µM | –
9 | CS(=O)(=O)c1ccc(NNc2cc(=O)[nH]c(=O)[nH]2)cc1 | 209 µM | –
10 | O=c1cc(NNc2ccc(F)cc2)[nH]c(=O)[nH]1 | 3 µM | inhibition (Bacillus subtilis [2]): 82%; inhibition (Bacillus subtilis [3]): 93%
11 | CN(Nc1cc(=O)[nH]c(=O)[nH]1)c1ccccc1 | 480 µM | –
12 | O=c1cc(NNc2cccc(Br)c2)[nH]c(=O)[nH]1 | 1.4 µM | –
13 | Cc1cc(NNc2cc(=O)[nH]c(=O)[nH]2)ccc1O | 51.2 µM | –
14 | O=c1cc(NNc2ccc(Cl)c(Cl)c2)[nH]c(=O)[nH]1 | 0.6 µM | –
15 | NNc1cc(=O)[nH]c(=O)[nH]1 | – | inhibition (Bacillus subtilis [5]): < 10%
16 | O=c1cc(NNc2ccccc2)[nH]c(=O)[nH]1 | 1.4 µM | Ki [4]: 2.1 µM
17 | CC(=O)Nc1ccc(NNc2cc(=O)[nH]c(=O)[nH]2)cc1 | 560 µM | –

Row | SMILES | Ki [1] | other results
18 | O=c1cc(NNc2ccc(Br)cc2)[nH]c(=O)[nH]1 | 0.7 µM | inhibition (Bacillus subtilis [2]): 82%; inhibition (Bacillus subtilis [3]): 95%
19 | O=c1cc(NNc2cccc(Cl)c2)[nH]c(=O)[nH]1 | 1.1 µM | –
20 | O=c1cc(NNc2ccc(O)c(Cl)c2)[nH]c(=O)[nH]1 | 8.8 µM | –
21 | O=c1cc(NNc2cccc(F)c2)[nH]c(=O)[nH]1 | 0.7 µM | –
22 | Nc1nc(NNc2ccc(O)cc2)cc(=O)[nH]1 | – | Ratio Ki (Bacillus subtilis [6]): 30
23 | O=C(O)c1ccc(NNc2cc(=O)[nH]c(=O)[nH]2)cc1 | 98 µM | –
24 | O=c1cc(NNc2ccc(O)cc2)[nH]c(=O)[nH]1 | 0.4 µM | Ratio Ki (Bacillus subtilis [6]): 50; Ki [4]: 20 µM
25 | Cn1c(=O)cc(NNc2ccccc2)[nH]c1=O | 1.6 µM | –
26 | CCCCc1ccc(NNc2cc(=O)[nH]c(=O)[nH]2)cc1 | 2300 µM | –
27 | O=c1cc(NNc2ccc(Cl)cc2)[nH]c(=O)[nH]1 | 0.9 µM | inhibition (Bacillus subtilis [2]): 91%; inhibition (Bacillus subtilis [3]): 95%
28 | CCc1ccc(NNc2cc(=O)[nH]c(=O)[nH]2)cc1 | 1.6 µM | –
29 | Cn1c(=O)cc(NNc2ccc(O)cc2)[nH]c1=O | 0.5 µM | –
30 | Nc1ccc(NNc2cc(=O)[nH]c(=O)[nH]2)cc1 | 7.1 µM | Ki [4]: 76.4 µM
31 | Nc1cc(O)nc(O)n1 | – | inhibition (Bacillus subtilis [5]): < 10%
32 | Cn1c(NNc2ccccc2)cc(=O)[nH]c1=O | – | inhibition (Bacillus subtilis [5]): < 10%
33 | Cc1cc(NNc2cc(=O)[nH]c(=O)[nH]2)cc(C)c1O | 124 µM | –

From ChEMBL document CHEMBL3272286, “Inhibitors of Bacillus subtilis DNA polymerase III. Structure-activity relationships of 6-(phenylhydrazino)uracils” (J Med Chem, 1977)
